ChEMBL document CHEMBL3865799, “Synthesis of a series of novel dihydroartemisinin monomers and dimers containing chalcone as a linker and their anticancer activity” (Eur J Med Chem, 2016)

Columns and labels:
[1] = Cell cycle arrest in human HL60 cells assessed as accumulation at S phase at 1 uM after 24 hrs by propidium iodide-DNA fluorescence based FACS analysis (reference value: 53 %); assay type: functional; settings: HL-60
In short: (§1)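 HL-60 cells seeded at 0.5 × 10^6 cells/ml, exposed 24 h to compound (DMSO vehicle, <0.2% v/v). Pelleted at 400×g, PBS-washed, fixed in 70% ethanol at 4 °C overnight. RNase A treatment at 37 °C for 1.30 h, then propidium iodide staining for 20 min. Flow cytometry on 10,000 events, FL2-A vs FL2-W; subG0 (apoptotic) and phase populations gated.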

[2] = Cytotoxicity against human HL60 cells assessed as cell growth inhibition at 10 uM after 48 hrs by MTT assay; assay type: functional; settings: HL-60, 48 h, read-out: GI
In short: (§2)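 HL-60 suspension cells, 1.5 × 10^4 per well, grown at 37 °C in 5% CO2 with 10% FCS. Treated 48 h with compound in DMSO (vehicle <0.2% v/v). MTT added 3 h before the end. Formazan dissolved in DMSO and read at 570 nm (reference 620 nm). % growth inhibition computed against untreated cells; IC50 taken from the concentration series.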

[3] = Cell cycle arrest in human HL60 cells assessed as accumulation at S phase at 0.5 uM after 24 hrs by propidium iodide-DNA fluorescence based FACS analysis (reference value: 53 %); assay type: functional; settings: HL-60; in short: as §1
[4] = Cytotoxicity against human MIAPaCa2 cells assessed as cell growth inhibition after 48 hrs by MTT assay; assay type: functional, cell-based; settings: MIA PaCa-2, 48 h
In short: (§3)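 Adherent lines at 70–75% confluence, grown at 37 °C in 5% CO2 with 10% FCS. Exposed 48 h to compound in DMSO (vehicle <0.2% v/v). MTT dye added 3 h before termination; formazan dissolved in DMSO, OD 570 nm with 620 nm reference. Growth inhibition expressed as % of untreated; IC50 taken from the dose series.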

[5] = Cytotoxicity against human HepG2 cells assessed as cell growth inhibition after 48 hrs by MTT assay; assay type: functional, cell-based; settings: HepG2, 48 h; in short: as §3
[6] = Selectivity index, ratio of IC50 for African green monkey Vero cells to IC50 for human LS180 cells; assay type: functional
In short: (§4)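 Suspension cells were seeded at 1.5 × 10^4 per well and adherent lines at 70–75% confluence, then exposed to a range of concentrations. MTT was added 3 h before the end, formazan dissolved in DMSO, and OD read at 570 nm (reference 620 nm). Growth inhibition was taken relative to untreated cells. IC50 came from the MTT data; SI = IC50 in Vero cells / IC50 in the tumour line.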

[7] = Cell cycle arrest in human HL60 cells assessed as accumulation at S phase at 5 uM after 24 hrs by propidium iodide-DNA fluorescence based FACS analysis (reference value: 53 %); assay type: functional; settings: HL-60; in short: as §1
[8] = Cytotoxicity against human LS180 cells assessed as cell growth inhibition after 48 hrs by MTT assay; assay type: functional, cell-based; settings: LS180, 48 h; in short: as §3
[9] = Cell cycle arrest in human HL60 cells assessed as accumulation at subG0 phase at 0.2 uM after 24 hrs by propidium iodide-DNA fluorescence based FACS analysis (reference value: 5 %); assay type: functional; settings: HL-60; in short: as §1
[10] = Cell cycle arrest in human HL60 cells assessed as accumulation at G1 phase at 0.5 uM after 24 hrs by propidium iodide-DNA fluorescence based FACS analysis (reference value: 46 %); assay type: functional; settings: HL-60; in short: as §1
[11] = Cytotoxicity against human PC3 cells assessed as cell growth inhibition after 48 hrs by MTT assay; assay type: functional, cell-based; settings: PC-3, 48 h
In short: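 Exposed 48 h to compound in DMSO (vehicle <0.2% v/v). MTT dye added 3 h before termination; formazan dissolved in DMSO, OD 570 nm with 620 nm reference. Growth inhibition expressed as % of untreated; IC50 taken from the dose series.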

HepG2 = assay: Selectivity index, ratio of IC50 for African green monkey Vero cells to IC50 for human HepG2 cells; assay type: functional; in short: as §4
[12] = Cytotoxicity against human LS180 cells assessed as cell growth inhibition at 50 uM after 48 hrs by MTT assay; assay type: functional; settings: LS180, 48 h, read-out: GI; in short: as §3
[13] = Cytotoxicity against human HL60 cells assessed as cell growth inhibition at 30 uM after 48 hrs by MTT assay; assay type: functional; settings: HL-60, 48 h, read-out: GI; in short: as §2
[14] = Cytotoxicity against human PC3 cells assessed as cell growth inhibition at 50 uM after 48 hrs by MTT assay; assay type: functional; settings: PC-3, 48 h, read-out: GI; in short: as §3
[15] = Cytotoxicity against human PC3 cells assessed as cell growth inhibition at 30 uM after 48 hrs by MTT assay; assay type: functional; settings: PC-3, 48 h, read-out: GI; in short: as §3
HL-60 [16] = assay: Induction of apoptosis in human HL60 cells assessed as loss of mitochondrial membrane potential at 0.2 uM after 24 hrs by Rh123 dye-based FACS analysis (reference value: 5%); assay type: functional
[17] = Cell cycle arrest in human HL60 cells assessed as accumulation at G2 phase at 5 uM after 24 hrs by propidium iodide-DNA fluorescence based FACS analysis (reference value: 1 %); assay type: functional; settings: HL-60; in short: as §1
[18] = Cytotoxicity against human HL60 cells assessed as cell growth inhibition at 0.5 uM after 48 hrs by MTT assay; assay type: functional; settings: HL-60, 48 h, read-out: GI; in short: as §2
[19] = Cytotoxicity against human HepG2 cells assessed as cell growth inhibition at 30 uM after 48 hrs by MTT assay; assay type: functional; settings: HepG2, 48 h, read-out: GI; in short: as §3
HL-60 [20] = assay: Induction of apoptosis in human HL60 cells assessed as loss of mitochondrial membrane potential at 1 uM after 24 hrs by Rh123 dye-based FACS analysis (reference value: 5%); assay type: functional
[21] = Cell cycle arrest in human HL60 cells assessed as accumulation at G1 phase at 1 uM after 24 hrs by propidium iodide-DNA fluorescence based FACS analysis (reference value: 46 %); assay type: functional; settings: HL-60; in short: as §1
[22] = Cell cycle arrest in human HL60 cells assessed as accumulation at G1 phase at 0.2 uM after 24 hrs by propidium iodide-DNA fluorescence based FACS analysis (reference value: 46 %); assay type: functional; settings: HL-60; in short: as §1
[23] = Cell cycle arrest in human HL60 cells assessed as accumulation at S phase at 0.2 uM after 24 hrs by propidium iodide-DNA fluorescence based FACS analysis (reference value: 53 %); assay type: functional; settings: HL-60; in short: as §1
HL-60 [24] = assay: Induction of apoptosis in human HL60 cells assessed as loss of mitochondrial membrane potential at 5 uM after 24 hrs by Rh123 dye-based FACS analysis (reference value: 5%); assay type: functional
[25] = Cytotoxicity against human HepG2 cells assessed as cell growth inhibition at 50 uM after 48 hrs by MTT assay; assay type: functional; settings: HepG2, 48 h, read-out: GI; in short: as §3
[26] = Cytotoxicity against human HL60 cells assessed as cell growth inhibition at 1 uM after 48 hrs by MTT assay; assay type: functional; settings: HL-60, 48 h, read-out: GI; in short: as §2
[27] = Cytotoxicity against human MIAPaCa2 cells assessed as cell growth inhibition at 50 uM after 48 hrs by MTT assay; assay type: functional; settings: MIA PaCa-2, 48 h, read-out: GI; in short: as §3
[28] = Cell cycle arrest in human HL60 cells assessed as accumulation at subG0 phase at 5 uM after 24 hrs by propidium iodide-DNA fluorescence based FACS analysis (reference value: 5 %); assay type: functional; settings: HL-60; in short: as §1
[29] = Cytotoxicity against human MIAPaCa2 cells assessed as cell growth inhibition at 30 uM after 48 hrs by MTT assay; assay type: functional; settings: MIA PaCa-2, 48 h, read-out: GI; in short: as §3

| SMILES | Activity [1] [%] | inhibition of growth at 10 µM [2] [%] | Activity [3] [%] | IC50 [4] [µM] | IC50 [5] [µM] | Ratio IC50 [6] | Activity [7] [%] | IC50 [8] [µM] | Activity [9] [%] | Activity [10] [%] | IC50 [11] [µM] | Ratio IC50 (HepG2) | inhibition of growth at 50 µM [12] [%] | inhibition of growth at 30 µM [13] [%] | inhibition of growth at 50 µM [14] [%] | inhibition of growth at 30 µM [15] [%] | Activity (HL-60 [16]) [%] | Activity [17] [%] | inhibition of growth at 0.5 µM [18] [%] | inhibition of growth at 30 µM [19] [%] | further results |
| --- | --- | --- | --- | --- | --- | --- | --- | --- | --- | --- | --- | --- | --- | --- | --- | --- | --- | --- | --- | --- | --- |
| C[C@H]1[C@@H](O)O[C@@H]2O[C@@]3(C)CC[C@H]4[C@H](C)CC[C@@H]1[C@@]24OO3 [ARTENIMOL] | 34 | 63 | 37 | 58 | 29 | 19 | 20 | 32 | 6 | 58 | > 100 | 1.81 | 42 | 91 | 43 | 41 | 8 | 5 | 36 | 36 | Activity (HL-60 [20]): 32%; Activity [21]: 62%; Activity [22]: 49%; Activity [23]: 49%; Activity (HL-60 [24]): 41%; inhibition of growth at 50 µM [25]: 39%; inhibition of growth at 1 µM [26]: 48.1%; inhibition of growth at 50 µM [27]: 71%; Activity [28]: 27%; inhibition of growth at 30 µM [29]: 58% |
| C[C@H]1[C@@H](OCCOc2cccc(C(=O)/C=C/c3ccc(O)cc3)c2)O[C@@H]2O[C@@]3(C)CC[C@H]4[C@H](C)CC[C@@H]1[C@@]24OO3 | 29 | 88.7 | 38 | 39 | 15 | >200 | 20 | > 50 | 4 | 54 | 18 | 55 | 35.2 | 93.3 | 87.9 | 83.5 | 7 | 16 | 52.9 | 37.8 to 77.4 | Activity (HL-60 [20]): 50%; Activity [21]: 52%; Activity [22]: 49%; Activity [23]: 46%; Activity (HL-60 [24]): 58%; inhibition of growth at 50 µM [25]: 33.2 to 64.5%; inhibition of growth at 1 µM [26]: 57%; inhibition of growth at 50 µM [27]: 88.6%; Activity [28]: 70%; inhibition of growth at 30 µM [29]: 37.8 to 77.4% |
| C[C@H]1[C@@H](OCCOc2ccc(/C=C/C(=O)c3ccc(O)cc3)cc2)O[C@@H]2O[C@@]3(C)CC[C@H]4[C@H](C)CC[C@@H]1[C@@]24OO3 | 70 | 88.4 | 32 | 22 | 7 | 96 | 35 | 24 | 4 | 59 | 14 | 450 | 75.2 | 90.1 | 88.9 | 88.6 | 9 | 10 | 58.2 | 68.3 to 86.8 | Activity (HL-60 [20]): 53%; Activity [21]: 14%; Activity [22]: 49%; Activity [23]: 46%; Activity (HL-60 [24]): 61%; inhibition of growth at 50 µM [25]: 55.2 to 82.3%; inhibition of growth at 1 µM [26]: 78.8%; inhibition of growth at 50 µM [27]: 88.8%; Activity [28]: 95%; inhibition of growth at 30 µM [29]: 68.3 to 86.8% |
